We go through 6 compounds from ChEMBL document CHEMBL1137445, “Bioassay-guided fractionation of pterocarpans from roots of Harpalyce brasiliana Benth” (Bioorg Med Chem, 2007).

≈ marks a conversion by molar mass, not a printed value.

What is called IC50 is the concentration at which inhibition is half-maximal. A higher IC50 goes with weaker potency.

Experiment [1] concerns HCT-8 (human). In words: Cytotoxicity against human HCT-8 cells by MTT assay. Background: Tetrazolium assays rely on reduction of a dye to a coloured formazan, in cell work by metabolically active cells.
The subject of experiment [2] is Lytechinus variegatus. In words: Antimitotic activity against Lytechinus variegatus at primary cleavage stage of egg development. It is filed as functional, tissue-based. In outline: (§1)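 Eggs were fertilized with diluted sperm in filtered seawater, and fertilization was confirmed by elevation of the vitellin membrane. Compounds were added 5 min after fertilization over a 0.1–100 range. Incubation was at room temperature. Aliquots were fixed in equal-volume 10% formaldehyde at first cleavage, third cleavage and blastula. 100 eggs were scored per concentration for % normal development. IC50 and 95% CI came from nonlinear regression of 3 independent experiments.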

For experiment [3], the system named is Lytechinus variegatus. Nature of the experiment: Antimitotic activity against Lytechinus variegatus at tertiary cleavage stage of egg development. It is filed as functional, tissue-based. Put shortly:
as §1

Experiment [4] relates to Lytechinus variegatus. In words: Antimitotic activity against Lytechinus variegatus at blastulae stage of egg development. The class given is functional, tissue-based. The settings on record: Blastula stage. In outline: as §1
Experiment [5] relates to HL-60. Nature of the experiment: Cytotoxicity against human HL60 cells by MTT assay. The class given is functional, cell-based. Put shortly:
(§2)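 Cell lines were from NCI. Viability was read by MTT reduction to formazan. IC50 and 95% confidence interval came from nonlinear regression of three independent experiments.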

Experiment [6] has as its system MDA-MB-435. Nature of the experiment: Cytotoxicity against human MDA-MB-435 cells by MTT assay. It is filed as functional, cell-based. Put shortly: as §2

Regarding `Oc1ccc2c(c1)OC[C@H]1c3cc4c(cc3O[C@@H]21)OCO4` [MAACKIAIN], the IC50 was more than 25 µg/mL in experiment [1]; 6.5 µg/mL (≈ 22.9 µM) in experiment [2]; 4.3 µg/mL (≈ 15.1 µM) in experiment [3]; 4.6 µg/mL (≈ 16.2 µM) in experiment [4]; 17.9 µg/mL (≈ 63 µM) in experiment [5]; 11.5 µg/mL (≈ 40.5 µM) in experiment [6].

Take `CC(CO)CCc1cc2c(cc1O)OCC1c3cc4c(cc3OC21)OCO4` (stereo unspecified): the IC50 in experiment [1] was 10.8 µg/mL (≈ 29.2 µM); in experiment [2], 5.18 µg/mL (≈ 14 µM); in experiment [3], 2.1 µg/mL (≈ 5.67 µM); in experiment [4], 1.7 µg/mL (≈ 4.59 µM); in experiment [5], more than 25 µg/mL; in experiment [6] it was 16.9 µg/mL (≈ 45.6 µM).

With `CC1(C)C=Cc2c(ccc3c2OCC2c4cc5c(cc4OC32)OCO5)O1` (stereo unspecified) [LEIOCARPIN], the IC50 was 6.9 µg/mL (≈ 19.7 µM) in experiment [1]; 1.1 µg/mL (≈ 3.14 µM) in experiment [2]; 0.4 µg/mL (≈ 1.14 µM) in experiment [3]; 0.2 µg/mL (≈ 0.571 µM) in experiment [4]; 5.5 µg/mL (≈ 15.7 µM) in experiment [5]; 13.7 µg/mL (≈ 39.1 µM) in experiment [6].

For `CC(C)=CCc1c(O)ccc2c1OCC1c3cc4c(cc3OC21)OCO4` (stereo unspecified), the IC50 came out at 8.5 µg/mL (≈ 24.1 µM) in experiment [1]; 15.2 µg/mL (≈ 43.1 µM) in experiment [2]; 4.8 µg/mL (≈ 13.6 µM) in experiment [3]; 3.3 µg/mL (≈ 9.36 µM) in experiment [4]; 3.1 µg/mL (≈ 8.8 µM) in experiment [5]; 4.9 µg/mL (≈ 13.9 µM) in experiment [6].

For the compound `COc1cccc2c1C(=O)c1c(O)c3c(c(O)c1C2=O)C[C@@](O)(C(=O)CO)C[C@@H]3O[C@H]1C[C@H](N)[C@H](O)[C@H](C)O1` [DOXORUBICIN], the IC50 in experiment [1] was 0.01 µg/mL (≈ 0.0184 µM); in experiment [2], 6.28 µg/mL (≈ 11.6 µM); in experiment [3], 0.34 µg/mL (≈ 0.626 µM); in experiment [4] it was 0.54 µg/mL (≈ 0.994 µM); in experiment [5] it was 0.02 µg/mL (≈ 0.0368 µM); in experiment [6], […].

As to `C/C(=C\Cc1c(O)ccc2c1OCC1c3cc4c(cc3OC21)OCO4)CO` (stereo unspecified), the IC50 in experiment [1] was 8.8 µg/mL (≈ 23.9 µM); in experiment [2] it was 1.5 µg/mL (≈ 4.07 µM); in experiment [3], 0.52 µg/mL (≈ 1.41 µM); in experiment [4] it was 0.43 µg/mL (≈ 1.17 µM); in experiment [5], 16.2 µg/mL (≈ 44 µM); in experiment [6], more than 25 µg/mL.
